Measurements from ChEMBL document CHEMBL1221279, “Synthesis, biological evaluation, and structure-activity relationship study of novel cytotoxic aza-caffeic acid derivatives” (Bioorg Med Chem, 2010).
Calls of active or inactive are those of the source. The rule behind the calls is not given here.

Tests used:
BGC-823 = assay: Cytotoxicity against human BGC823 cells after 72 hrs by MTT assay; format: functional, cell-based; conditions: BGC-823, 72 h
In short: (§1)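 Cells grown in MEM with 10% fetal calf serum, penicillin and streptomycin at 37 °C, 5% CO2. Exponentially growing cells seeded in quadruplicate at 5 × 10³ per well and left 24 h before compounds (DMSO stocks) were added. After 72 h exposure, MTT added for 4 h at 37 °C, formazan dissolved in DMSO, read at 570 nm. IC50 read graphically from dose–response curves.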

K562 [1] = assay: Cytotoxicity against human K562 cells after 72 hrs by MTT assay; format: functional, cell-based; conditions: for IC50: K562, 72 h; in short: as §1
A549 = assay: Cytotoxicity against human A549 cells after 72 hrs by MTT assay; format: functional, cell-based; conditions: A549, 72 h; in short: as §1
[2] = Cytotoxicity against human LS 174T cells after 72 hrs by MTT assay; format: functional, cell-based; conditions: LS174T; in short: as §1
CNE = assay: Cytotoxicity against human CNE cells after 72 hrs by MTT assay; format: functional, cell-based; in short: as §1
[3] = Cytotoxicity against human ECA109 cells after 72 hrs by MTT assay; format: functional, cell-based; conditions: ECa-109, 72 h; in short: as §1
HeLa = assay: Cytotoxicity against human HeLa cells after 72 hrs by MTT assay; format: functional, cell-based; in short: as §1
PC-3 = assay: Cytotoxicity against human PC3 cells after 72 hrs by MTT assay; format: functional, cell-based; conditions: PC-3, 72 h; in short: as §1
[4] = Cytotoxicity against human Bel7404 cells after 72 hrs by MTT assay; format: functional, cell-based; conditions: BEL-7404, 72 h; in short: as §1
KB = assay: Cytotoxicity against human KB cells after 72 hrs by MTT assay; format: functional, cell-based; in short: as §1
[5] = Cytotoxicity against human HO8910 cells after 72 hrs by MTT assay; format: functional, cell-based; conditions: HO-8910, 72 h; in short: as §1
HL-60 = assay: Cytotoxicity against human HL60 cells after 72 hrs by MTT assay; format: functional, cell-based; conditions: HL-60, 72 h; in short: as §1
K562 [6] = assay: Induction of apoptosis in human K562 cells using Annexin V/PI staining at 0.5 uM after 48 hrs by flow cytometry relative to control (reference value: 4.17%); format: functional
K562 [7] = assay: Induction of apoptosis in human K562 cells assessed as increase of Bax/Bcl-2 ratio after 48 hrs by Western blotting; format: functional, cell-based
In short: (§2)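 K562 cells treated for 48 h at the indicated concentrations, then lysed in Tris-HCl pH 7.5/NaCl buffer with protease inhibitors. Protein measured by Lowry assay. 40 µg total protein run on SDS–PAGE and blotted to PVDF. Probed overnight at 4 °C with anti-caspase-3, anti-Bax, anti-Bcl-2 and anti-β-actin, with HRP secondary and chemiluminescence. Bands quantified by densitometry, at least three independent experiments.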

K562 [8] = assay: Induction of apoptosis in human K562 cells using Annexin V/PI staining at 8 uM after 48 hrs by flow cytometry relative to control (reference value: 4.17%); format: functional
K562 [9] = assay: Induction of apoptosis in human K562 cells assessed as up-regulation of caspase 3 expression at up to 8 uM after 48 hrs by Western blotting; format: functional, cell-based; in short: as §2
K562 [10] = assay: Induction of apoptosis in human K562 cells using Annexin V/PI staining at 0.5 uM after 72 hrs by flow cytometry relative to control (reference value: 5.45%); format: functional
K562 [11] = assay: Induction of apoptosis in human K562 cells using Annexin V/PI staining at 8 uM after 72 hrs by flow cytometry relative to control (reference value: 5.45%); format: functional
K562 [12] = assay: Induction of apoptosis in human K562 cells using Annexin V/PI staining at 2 uM after 48 hrs by flow cytometry relative to control (reference value: 4.17%); format: functional
K562 [13] = assay: Cytotoxicity against human K562 cells at up to 8 uM by MTT assay; format: functional, cell-based; conditions: TDE = time-dependent effect
In short: (§3)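 K562 cells grown in MEM with 10% fetal calf serum at 37 °C, 5% CO2, seeded in quadruplicate at 5 × 10³ per well. After 24 h, exposed to a range of concentrations for 48 or 72 h. MTT added for 4 h, formazan dissolved in DMSO, read at 570 nm. Viability expressed as % of untreated control, mean S.D. of at least three independent experiments.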

K562 [14] = assay: Cytotoxicity against human K562 cells assessed as reduction of cell viability at 8 uM after 72 hrs by MTT assay relative to control; format: functional; in short: as §3
K562 [15] = assay: Induction of apoptosis in human K562 cells using Annexin V/PI staining at 2 uM after 72 hrs by flow cytometry relative to control (reference value: 5.45%); format: functional

SMILES	IC50 (BGC-823) [µM]	IC50 (K562 [1]) [µM]	IC50 (A549) [µM]	IC50 [2] [µM]	IC50 (CNE) [µM]	IC50 [3] [µM]	IC50 (HeLa) [µM]	IC50 (PC-3) [µM]	IC50 [4] [µM]	IC50 (KB) [µM]	IC50 [5] [µM]	IC50 (HL-60) [µM]	further results
CCOc1ccc(COc2c(OC)cc(/C=C/C(=O)NCCN3CCOCC3)cc2OC)cc1	> 200	> 200	> 200	> 200	> 200	> 200	> 200	> 200	> 200	> 200	> 200	> 200	–
COc1ccc(/C=C/C(=O)NCCc2c[nH]c3ccccc23)cc1OC	> 200	> 200	> 200	> 200	> 200	> 200	> 200	> 200	> 200	> 200	> 200	> 200	–
CCOc1ccc(COc2c(OC)cc(/C=C/C(=O)N3CCN(Cc4ccc(Cl)c(Cl)c4)CC3)cc2OC)cc1	> 200	1.7	63.4	> 200	> 200	1.1	> 200	> 200	2	0.2	> 200	> 200	Activity (K562 [6]): 8.26%; Activity (K562 [1]): Dose-dependent effect; Activity (K562 [7]): Dose-dependent effect; Activity (K562 [8]): 14.83%; Activity (K562 [9]): Active; Activity (K562 [10]): 13.71%; Activity (K562 [11]): 20.38%; Activity (K562 [12]): 10.95%; Activity (K562 [13]): tde; Activity (K562 [14]): 37.9%; Activity (K562 [15]): 17.82%
COCOc1ccc(/C=C/C(=O)N2CCN(Cc3ccc(Cl)c(Cl)c3)CC2)cc1OCOC	64.4	19.3	107	139	> 200	7.4	29.1	7.4	> 200	3.7	69.7	31	–
O=C(/C=C/c1ccc(O)c(O)c1)NCCN1CCOCC1	> 200	> 200	> 200	> 200	> 200	> 200	> 200	> 200	> 200	> 200	> 200	> 200	–
